From ChEMBL document CHEMBL2396579, “Synthesis and in vitro photocytotoxicity of coumarin derivatives for one- and two-photon excited photodynamic therapy” (J Med Chem, 2013) come the findings set out here.

Converted amounts (≈) assume the structure as drawn. The source made the active and inactive calls. The rule behind the calls is not given here. Bounds are passed on as bounds.

The first data set has as its system HepG2. The data set can be described thus: Photocytotoxicity against human HepG2 cells assessed as cell viability at 20 uM incubated for 4 hrs prior to 630 mW laser irradiation for 10 mins followed by 24 hrs incubation in dark by CCK-8 assay. Format: functional.
Settings: not given
The method in brief: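 HepG2 cells were incubated with 20 μM photosensitizer for 4 h and split into two equal series. One series received 800 nm femtosecond laser light (1.64 W cm−2, 1 kHz, 130 fs) for 10 min; the other stayed dark as control. Both were held 24 h in the dark before viability was read. Photosensitizer-free cells were also irradiated. Mean ± SD, three replicates.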
For the compound `COCCOCCOCCOCCN(CCOCCOCCOCCOC)c1ccc(/C=C/C(=O)c2cc3ccc(OCCOCCOCCOC)cc3oc2=O)cc1`, the outcome was inactive.

For the compound `COCCOCCOCCOCCN(C)c1ccc(/C=C/C(=O)c2cc3ccc(OCCOCCOCCOC)cc3oc2=O)cc1`, the result was inactive.

Staying with this data set, now noted: HepG2, light or radiation study, read-out: Activity.
For the compound `CCN(CC)c1ccc2cc(C(=O)/C=C/c3ccc(N(CCOCCOCCOCCOC)CCOCCOCCOCCOC)cc3)c(=O)oc2c1`, the viability at 20 µM turned out to be 30%.

With `CCN(CC)c1ccc(/C=C/C(=O)c2cc3ccc(OCCOCCOCCOC)cc3oc2=O)cc1`, the viability at 20 µM came to 70%.

With `CCN(CC)c1ccc2cc(C(=O)/C=C/c3ccc(N(C)CCOCCOCCOCCOC)cc3)c(=O)oc2c1`, the viability at 20 µM is 20%.

The subject of the next data set is HepG2. The data set can be described thus: Photocytotoxicity against human HepG2 cells assessed as growth inhibition incubated for 4 hrs in dark prior to 20 mW cm'-2 laser irradiation for 20 mins followed by 24 hrs incubation in dark by CCK8 assay. The class given is functional, cell-based. The note with it: HepG2, light or radiation study. The method in brief:
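HepG2 cells were loaded with photosensitizer for 4 h and then irradiated with a 532 nm laser for 20 min at 20 mW cm−2. They were kept in the dark for 24 h before the viability test. IC50 is the concentration giving 50% growth inhibition.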
Consider `CCN(CC)c1ccc2cc(C(=O)/C=C/c3ccc(N(CCOCCOCCOCCOC)CCOCCOCCOCCOC)cc3)c(=O)oc2c1`, for which the IC50 came out at 4.6 µM.

For the compound `COCCOCCOCCOCCN(CCOCCOCCOCCOC)c1ccc(/C=C/C(=O)c2cc3ccc(OCCOCCOCCOC)cc3oc2=O)cc1`, the IC50 was more than 50 µM.

Take `CCN(CC)c1ccc(/C=C/C(=O)c2cc3ccc(OCCOCCOCCOC)cc3oc2=O)cc1`: the IC50 was found to be 8.1 µM.

Take `CCN(CC)c1ccc2cc(C(=O)/C=C/c3ccc(N(C)CCOCCOCCOCCOC)cc3)c(=O)oc2c1`: the IC50 is 3.9 µM.

On to `COCCOCCOCCOCCN(C)c1ccc(/C=C/C(=O)c2cc3ccc(OCCOCCOCCOC)cc3oc2=O)cc1`, for which the half-inhibitory concentration (IC50) was more than 50 µM.

In a further data set the test system is HepG2. The data set can be described thus: Dark cytotoxicity against human HepG2 cells after 24 hrs by CCK-8 assay. Format: cell-based. The note with it: HepG2, 24 h. The method in brief:
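HepG2 cells exposed to a range of photosensitizer concentrations (tested up to 50 μM) for 24 h without light before the viability test. IC50 is the concentration giving 50% growth inhibition.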
Compound `CCN(CC)c1ccc2cc(C(=O)/C=C/c3ccc(N(CCOCCOCCOCCOC)CCOCCOCCOCCOC)cc3)c(=O)oc2c1` showed an IC50 of more than 50 µM.

The compound `COCCOCCOCCOCCN(CCOCCOCCOCCOC)c1ccc(/C=C/C(=O)c2cc3ccc(OCCOCCOCCOC)cc3oc2=O)cc1` yielded an IC50 of more than 50 µM.

In the case of `CCN(CC)c1ccc(/C=C/C(=O)c2cc3ccc(OCCOCCOCCOC)cc3oc2=O)cc1`, the half-maximal inhibitory concentration (IC50) is more than 50 µM.

The compound `CCN(CC)c1ccc2cc(C(=O)/C=C/c3ccc(N(C)CCOCCOCCOCCOC)cc3)c(=O)oc2c1` gave an IC50 of more than 50 µM.

On to `COCCOCCOCCOCCN(C)c1ccc(/C=C/C(=O)c2cc3ccc(OCCOCCOCCOC)cc3oc2=O)cc1`, for which the IC50 is more than 50 µM.

Tested on in a further data set: not listed separately
The data set can be described thus: Octanol-water partition coefficient, log P of the compound.
Settings: not given
Format: physicochemical.
`CCN(CC)c1ccc2cc(C(=O)/C=C/c3ccc(N(CCOCCOCCOCCOC)CCOCCOCCOCCOC)cc3)c(=O)oc2c1`: the logP amounted to 2.2.

Consider `COCCOCCOCCOCCN(CCOCCOCCOCCOC)c1ccc(/C=C/C(=O)c2cc3ccc(OCCOCCOCCOC)cc3oc2=O)cc1`, for which the logP turned out to be 0.3.

`CCN(CC)c1ccc(/C=C/C(=O)c2cc3ccc(OCCOCCOCCOC)cc3oc2=O)cc1` registered a logP of 3.

`CCN(CC)c1ccc2cc(C(=O)/C=C/c3ccc(N(C)CCOCCOCCOCCOC)cc3)c(=O)oc2c1` registered a logP of 3.4.

The compound `COCCOCCOCCOCCN(C)c1ccc(/C=C/C(=O)c2cc3ccc(OCCOCCOCCOC)cc3oc2=O)cc1` yielded a logP of 1.4.

For a further data set, the system named is HepG2. The data set can be described thus: Intracellular ROS generation in human HepG2 cells at 20 uM after 4 hrs by DCFH-DA-based fluorescence analysis. The class given is functional, cell-based.
Settings: not given
The method in brief:
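Intracellular ROS in HepG2 cells was detected with the probe 2,7-dichlorodihydrofluorescein diacetate (DCFH-DA), which ROS convert to fluorescent 2,7-dichlorofluorescein.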
With `CCN(CC)c1ccc2cc(C(=O)/C=C/c3ccc(N(CCOCCOCCOCCOC)CCOCCOCCOCCOC)cc3)c(=O)oc2c1`, the result was Active.

Take `COCCOCCOCCOCCN(CCOCCOCCOCCOC)c1ccc(/C=C/C(=O)c2cc3ccc(OCCOCCOCCOC)cc3oc2=O)cc1`: the outcome was Active.

In the case of `CCN(CC)c1ccc(/C=C/C(=O)c2cc3ccc(OCCOCCOCCOC)cc3oc2=O)cc1`, the outcome was Active.

As for `CCN(CC)c1ccc2cc(C(=O)/C=C/c3ccc(N(C)CCOCCOCCOCCOC)cc3)c(=O)oc2c1`, the outcome was Active.

Take `COCCOCCOCCOCCN(C)c1ccc(/C=C/C(=O)c2cc3ccc(OCCOCCOCCOC)cc3oc2=O)cc1`: the outcome was Active.

Tested on in another data set: not listed separately
The data set can be described thus: Solubility of the compound in PBS buffer at pH 7.4. The class given is physicochemical.
Settings: not given
`CCN(CC)c1ccc2cc(C(=O)/C=C/c3ccc(N(CCOCCOCCOCCOC)CCOCCOCCOCCOC)cc3)c(=O)oc2c1` gave a solubility of 750 µg/mL (≈ 1010 µM).

Compound `COCCOCCOCCOCCN(CCOCCOCCOCCOC)c1ccc(/C=C/C(=O)c2cc3ccc(OCCOCCOCCOC)cc3oc2=O)cc1` registered a solubility of more than 10000 µg/mL.

On to `CCN(CC)c1ccc(/C=C/C(=O)c2cc3ccc(OCCOCCOCCOC)cc3oc2=O)cc1`, for which the solubility worked out at 1.1 µg/mL (≈ 2.16 µM).

On to `CCN(CC)c1ccc2cc(C(=O)/C=C/c3ccc(N(C)CCOCCOCCOCCOC)cc3)c(=O)oc2c1`, for which the solubility was determined as 26 µg/mL (≈ 45.9 µM).

In the case of `COCCOCCOCCOCCN(C)c1ccc(/C=C/C(=O)c2cc3ccc(OCCOCCOCCOC)cc3oc2=O)cc1`, the solubility turned out to be 700 µg/mL (≈ 1060 µM). Compared with the last compound, the solubility is about 27-fold higher.

A further data set relates to HepG2. The data set can be described thus: Cellular uptake in human HepG2 cells at 20 uM after 4 hrs by fluorescence spectrophotometry. The class given is ADME, cell-based. The note with it: hepg2, 4 h. In a few lines: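 HepG2 cells were incubated with 20 μM photosensitizer for different times and intracellular concentration was measured at each time point. Mean ± SD, three replicates.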
With `CCN(CC)c1ccc2cc(C(=O)/C=C/c3ccc(N(CCOCCOCCOCCOC)CCOCCOCCOCCOC)cc3)c(=O)oc2c1`, the Drug uptake result is given as “Active”.

On to `COCCOCCOCCOCCN(CCOCCOCCOCCOC)c1ccc(/C=C/C(=O)c2cc3ccc(OCCOCCOCCOC)cc3oc2=O)cc1`, for which the Drug uptake result is “Active”.

With `CCN(CC)c1ccc(/C=C/C(=O)c2cc3ccc(OCCOCCOCCOC)cc3oc2=O)cc1`, the Drug uptake entry is “Active”.

For `CCN(CC)c1ccc2cc(C(=O)/C=C/c3ccc(N(C)CCOCCOCCOCCOC)cc3)c(=O)oc2c1`, the Drug uptake result is “Active”.

In the case of `COCCOCCOCCOCCN(C)c1ccc(/C=C/C(=O)c2cc3ccc(OCCOCCOCCOC)cc3oc2=O)cc1`, the Drug uptake entry is reported as “Active”.

Tested on in a further data set: not listed separately
The data set can be described thus: Drug uptake in human HepG2 cell mitochondria at 10 uM after 4 hrs by confocal laser scanning microscopy. Format: ADME. Particulars: hepg2, 4 h.
For `CCN(CC)c1ccc2cc(C(=O)/C=C/c3ccc(N(CCOCCOCCOCCOC)CCOCCOCCOCCOC)cc3)c(=O)oc2c1`, the Drug uptake entry is “Active”.

Regarding `COCCOCCOCCOCCN(CCOCCOCCOCCOC)c1ccc(/C=C/C(=O)c2cc3ccc(OCCOCCOCCOC)cc3oc2=O)cc1`, the Drug uptake entry was “Not Active”.

Take `CCN(CC)c1ccc(/C=C/C(=O)c2cc3ccc(OCCOCCOCCOC)cc3oc2=O)cc1`: the Drug uptake result was “Active”.

On to `CCN(CC)c1ccc2cc(C(=O)/C=C/c3ccc(N(C)CCOCCOCCOCCOC)cc3)c(=O)oc2c1`, for which the Drug uptake result is “Active”.

`COCCOCCOCCOCCN(C)c1ccc(/C=C/C(=O)c2cc3ccc(OCCOCCOCCOC)cc3oc2=O)cc1`: the Drug uptake result is “Not Active”.
